Experimental data pooled from the literature.
Protocols differ between the studies behind these lines.
Target: Myosin light chain kinase family member 4 (MYLK4, Homo sapiens, UniProt Q86YV6)
Residues used in one study (Q86YV6 1-388): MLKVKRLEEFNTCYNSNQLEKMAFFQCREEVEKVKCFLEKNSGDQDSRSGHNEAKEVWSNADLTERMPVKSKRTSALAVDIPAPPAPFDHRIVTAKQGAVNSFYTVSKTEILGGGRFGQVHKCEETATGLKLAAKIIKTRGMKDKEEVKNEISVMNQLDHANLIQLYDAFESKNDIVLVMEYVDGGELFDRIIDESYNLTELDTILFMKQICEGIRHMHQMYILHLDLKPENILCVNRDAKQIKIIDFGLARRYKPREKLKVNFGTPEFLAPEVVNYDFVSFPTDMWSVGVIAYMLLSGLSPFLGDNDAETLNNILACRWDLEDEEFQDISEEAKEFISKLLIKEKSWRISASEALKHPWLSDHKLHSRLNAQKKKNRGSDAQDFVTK

| SMILES | assay | conditions | remaining binding |
| --- | --- | --- | --- |
| C[C@H](c1cccc(C#N)c1)n1cc(Cl)cc(C(N)=O)c1=N | cell-free assay, competition with immobilised ligand | 1 µM | 100% |
| N[C@H]1CCN(c2nccc(-c3cnn4ncccc34)n2)C1 | binding | 1 µM | 100% |
| O=C(NCCCN1CCOCC1)c1ccc(Nc2ncc(Cl)c(-c3ccc(Cl)s3)n2)cc1 | binding, competition with immobilised ligand | 1 µM | 0.05% |
| C[C@@H]1CCN(c2nccc(-c3cnn4ncccc34)n2)C1 | binding | 1 µM | 100% |
| CCN1CCN(Cc2ccc(C(=O)Nc3ccc(C)c(Oc4ccc5c(c4)CC(=O)N5)c3)cc2C(F)(F)F)CC1 | binding, competition with immobilised ligand | 1 µM | 84% |
| CN(C)c1nccc(-c2cnn3ncccc23)n1 | binding | 1 µM | 88% |
| O=C(NCCCN1CCOCC1)c1ccc(Nc2nccc(-c3cc4ccccc4s3)n2)cc1 | binding, competition with immobilised ligand | 1 µM | 0.1% |
| COc1ccnn2ncc(-c3ccnc(N(C)C)n3)c12 | binding | 1 µM | 100% |
| CS(=O)(=O)N1CCCC(NC(=O)[C@H](CCC2CCCCC2)NC(=O)c2ccc(CNc3ncnc4c3nnn4-c3ccccc3)cc2)C1 (stereo partly shown) | cell-free assay, competition with immobilised ligand | 0.1 µM | 100% |
| COc1cnc(Nc2cccc(S(N)(=O)=O)c2)nc1N1CCN(c2ccccc2)C(=O)C1 | binding, competition with immobilised ligand | 1 µM | 100% |
| c1cncc(-c2cccc(Nc3nccc(NC4CCCCC4)n3)c2)c1 | binding, competition with immobilised ligand | 10 µM | 51% |
| Cc1nc(Cc2cccc(C(F)(F)F)c2)sc1-c1ccc(C(N)=O)nc1 | cell-free assay, competition with immobilised ligand | 1 µM | 91% |
| COc1cnc(Nc2cccc(S(N)(=O)=O)c2)nc1N1CCN(c2ccccc2)CC1 | binding, competition with immobilised ligand | 1 µM | 100% |
| COc1ccc2c(c1)O[C@@H](c1ccc(OC)c(OC)c1)C[C@H]2NC(=O)C1(c2ccc3c(c2)OC(F)(F)O3)CC1 | cell-free assay, competition with immobilised ligand | 1 µM | 97% |
| CN(C)c1ncc(F)c(-c2cnn3ncccc23)n1 | binding | 1 µM | 100% |
| O=C(NCC1CCOCC1)c1n[nH]cc1NC(=O)c1c(F)cccc1F | binding, competition with immobilised ligand | 1 µM | 100% |
| CCS(=O)(=O)c1cc2cc(C[C@@](O)(CC(C)(C)c3ccc(F)cc3C(N)=O)C(F)(F)F)[nH]c2cn1 | cell-free assay, competition with immobilised ligand | 1 µM | 100% |
| COc1ncc2cc3ccccc3nc2c1C#N | cell-free assay, competition with immobilised ligand | 5 µM | 93% |
| Cc1cnc(Nc2ccc(C(=O)N3CCC(N4CCCC4)CC3)cc2)nc1-c1cc2ccccc2s1 | binding, competition with immobilised ligand | 1 µM | 0% |
